NF-kB expr up: raises NF-kB expression in human neuronal cells | NF-kB reporter expression; hits give high values | fold change at 12.5 µM | 190,000 compounds, 1.6% hits; in the data active = fold change above about 3.3
APP 5'UTR act: activates APP 5'UTR luciferase reporter; SH-SY5Y APP 5'UTR luciferase reporter, luminescence; zero percent = DMSO vehicle wells; 190,000 compounds, 1% hits; activation, % at 2 µM;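 active = activation above a set limit, based on mean plus 3 SD of controls, cut at about 140% in these data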
Pf gametocyte: kills late stage P. falciparum gametocytes; P. falciparum stage V gametocytes, ATP luminescence, 24 h; inhibition, % at 10.9 µM; 150,000 compounds, 0.065% hits;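 active = inhibition above the mean plus 3 SD of compounds within the control limits, set per campaign, cut at about 38% in these data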;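 also: 0% = DMSO wells and 100% = medium only without gametocytes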
STAT1 activator: STAT1 signaling activation; 200,000 compounds, 2.6% hits; NIH 3T3 STAT1-luciferase reporter, IFN-gamma, luminescence; 100% = IFN-gamma alone, no compound; activation (% of control), % at 5.5 µM;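 active = activation above the screen-wide mean activation plus 3 SD, cut at about 130% in these data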;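 also: raw ratio to IFN-gamma control signal so 100% means no change and 0% no light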
STAT3 act: activators of IL-6 induced STAT3 signaling; U3A cells, IL-6 STAT3-luciferase reporter, luminescence; 100% = signal with IL-6 EC80 alone; 190,000 compounds, 0.91% hits; activation (% of control), % at 5.6 µM;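 active = activation above the screen-wide mean of compound activation plus 3 SD, cut at about 130% in these data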;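 also: 0% = background luminescence of wells with medium and substrate only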
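system = STAT3-luciferase reporter U3A cells | reagent = IL-6 stimulus at 33 ng/mL final | timing = 1 h compound pre-exposure, 6 h IL-6 stimulation, 37 °C | measured by = luminescence | evaluation = % activation versus median of IL-6-stimulated wells | control set = IL-6-only wells as 100% reference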
STAT1 blocker: inhibitors of IFN-gamma induced STAT1 signaling. NIH 3T3 STAT1-luciferase reporter, luminescence. inhibition, % at 5.5 µM. 200,000 compounds, 0.35% hits. AID 920;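 active = inhibition above a set limit, the mean inhibition across all tested compounds plus 3 SD, cut at about 34% in these data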;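 also: 0% = IFN-gamma with DMSO and 100% = IFN-gamma with 300 µM nifuroxazide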
Starred values were filed as active, the others as inactive; nt = not tested or not shown. The list is not random: actives were taken first. Their share in the collection is about 3.9%.

SMILES	NF-kB expr up	APP 5'UTR act	Pf gametocyte	STAT1 activator	STAT3 act	STAT1 blocker
COc1ccc(OCC(=O)N2CCN(Cc3c[nH]c4ccccc34)CC2)cc1	1	-9	nt	94	135*	6
CNC(=O)c1cccn(Cc2cc(C(F)(F)F)cc(C(F)(F)F)c2)c1=O	0.81	8	16	80	78	21
COC(=O)C1=C(c2ccc(OC(F)(F)F)cc2)C[C@@H]2CC[C@H]1N2C(=O)NC1CC1	nt	nt	0	nt	nt	nt
N=C1c2ccccc2CN1NC(=O)c1ccccc1	1.2	38	6	103	100	-1
O=C(c1ccc(Br)cc1)C12CN3CN(CN(C3)C1)C2	14*	24	nt	103	97	-5
CC(/C=N/NC(=O)c1n[nH]c2c1CCC2)=C\c1ccccc1	6.9*	-94	23	122	127	-24
O=C1NC(=S)NC(=O)C1=Cc1ccc(Br)s1	nt	nt	-4	nt	nt	nt
O=c1c2ccccc2nc(CSc2ncnc3nc[nH]c23)n1-c1ccccc1Cl	0.61	-5	nt	97	95	5
CC(C)C/C(=N/O)c1c[nH]c2ccccc12	0.91	nt	nt	93	134*	8
COc1ccc(CCn2c(O)c(C=NCc3ccc4c(c3)OCO4)c(=O)[nH]c2=O)cc1OC	1	15	-16	143*	117	-47
O=c1[nH]c(=S)[nH]c(O)c1N=Nc1ccc(OC(F)F)cc1	1.2	95	-2	147*	81	-53
COC(=O)C1=C(c2cccc(C#N)c2)C[C@@H]2CC[C@H]1N2C(=O)NCC1CC1	nt	nt	9	nt	nt	nt
O=c1[nH]c(O)c(N=Nc2ccc3c(c2)OCCO3)c(=O)[nH]1	1.1	34	-6	61	37	41*
CCN(CC)C(=O)c1ccc(NC(=O)Nc2ccccc2F)cc1	1.6	121	42*	42	32	62*
CC(C(=O)c1c[nH]c2ccccc12)N1CCOCC1 (configuration not stated)	nt	nt	-12	nt	nt	nt
COc1ccc(OC)c(-n2c(O)c(C=NCc3ccc4c(c3)OCO4)c(=O)[nH]c2=O)c1	1.3	-8	-22	105	100	-5
O=c1c2ccccc2nc(CSc2ncnc3nc[nH]c23)n1-c1ccccc1	3.9*	6	-3	104	99	-4
O=c1[nH]c(=S)[nH]c(O)c1N=Nc1ccc2c(c1)OCO2	1.2	40	-14	130*	96	-31
O=C(O)c1ccccc1-c1ccc(C=C2C(=O)N(c3ccccc3)C(=S)N(c3ccccc3)C2=O)o1	nt	nt	-14	nt	nt	nt
Cc1cccc(-n2c(/C=C/c3ccc([N+](=O)[O-])o3)nc3ccccc3c2=O)c1	1	nt	4	100	107	0
CNC(=O)Oc1ccc(-c2cn3cc(Cl)ccc3n2)cc1	14*	131	-2	90	31	11
Cc1ccc(-n2c(O)c(C=Nc3ccccc3N)c(=O)[nH]c2=O)cc1C	2.7	135*	15	137*	104	-40
Nc1ccccc1C(=O)OCCOc1ccccc1	6.7*	182*	-7	109	57	-10
Cc1ccc2cc(CNCCc3ccccc3C)c(=O)[nH]c2c1	nt	nt	-12	nt	nt	nt
COC(=O)C1=C(c2ccc(OC(F)(F)F)cc2)C[C@@H]2CC[C@H]1N2C(=O)N1CCOCC1	nt	nt	-13	nt	nt	nt
SMILES	NF-kB expr up	APP 5'UTR act	Pf gametocyte	STAT1 activator	STAT3 act	STAT1 blocker
COC(=O)c1ccccc1N=Cc1c(O)[nH]c(=S)[nH]c1=O	1	19	4	106	98	-8
CN1C(=O)C(Cc2c[nH]c3ccccc23)C(=O)N(C)C1=O	1.2	10	nt	92	159*	9
CCOP(=O)(Cc1cc(C(C)=O)c(C)o1)OCC	nt	nt	8	nt	nt	nt
NC(=S)/N=C/c1c(O)[nH]c(=O)[nH]c1=O	3.4*	24	nt	99	101	0
CC1=NN(c2ccccc2)C(=O)C1/C=C1/C(=O)NC(=O)N(c2cccc(C)c2)C1=O (configuration not stated)	1.2	7	nt	105	150*	-5
COC(=O)C1=C(c2ccc(F)cc2F)C[C@@H]2CC[C@H]1N2C(=O)NCCOc1ccccc1	nt	nt	1	nt	nt	nt
COc1ccc(-c2cc(=NCCCCCC(=O)O)c3cc(C)ccc3o2)cc1	1.9	13	-17	111	98	-15
COc1ccc(C(=O)C23CN4CN(CN(C4)C2)C3)cc1	1	11	nt	98	97	2

High-throughput results (PubChem BioAssay)
